≈ marks a conversion by molar mass, not a printed value. Calls of active or inactive are those of the source. The calls are words filed in the database; no cut-off is given here.
Legend:
Staphylococcus aureus [1] = experiment: Antibacterial activity against methicillin-resistant Staphylococcus aureus 33829 infected in in vitro pharmacokinetic model assessed as time required to 99.9% killing at 1500 mg, iv every 8 hrs using 10^6 CFU/ml inoculum; assay type: functional
Method in brief: (§1)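 Single-compartment dilutional in vitro PK model, 10% Mueller-Hinton broth, 37°C, stirred, dilution 132 ml/h. […] Inoculum 10^6 CFU/ml (added 45 min pre-dose) or 10^8 CFU/ml (run overnight). Viable counts by spiral plating, beta-lactamase neutralization, detection limit 10^2 CFU/ml. At least triplicate.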

Staphylococcus aureus [2] = experiment: Antibacterial activity against methicillin-resistant Staphylococcus aureus 33815 infected in in vitro pharmacokinetic model assessed as time required to 99% killing at 1500 mg, iv every 8 hrs using 10^8 CFU/ml inoculum; assay type: functional
Method in brief: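 T99 and T99.9 were taken as the times for the count to fall 99% or 99.9% from time 0, using serial viable counts over 48 h. Inoculum was 10^8 CFU/ml, grown overnight in the model before dosing.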

Staphylococcus aureus [3] = experiment: AUBKC (0 to 24 hrs) in methicillin-sensitive Staphylococcus aureus 5956 infected in in vitro pharmacokinetic model at 750 mg, iv every 8 hrs using 10^6 CFU/ml inoculum; assay type: functional
Staphylococcus aureus [4] = experiment: Antibacterial activity against methicillin-resistant Staphylococcus aureus 33827 infected in in vitro pharmacokinetic model assessed as reduction in viable count at 1500 mg, iv every 8 hrs measured after 24 hrs using 10^8 CFU/ml inoculum; assay type: functional; method in brief: as §1
Staphylococcus aureus [5] = experiment: Antibacterial activity against methicillin-resistant Staphylococcus aureus 33827 by broth dilution method; assay type: functional
Method in brief: (§2)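 Standard CLSI broth dilution MIC.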

Staphylococcus aureus [6] = experiment: Antibacterial activity against methicillin-resistant Staphylococcus aureus 33815 by broth dilution method; assay type: functional; method in brief: as §2
Staphylococcus aureus [7] = experiment: Antibacterial activity against methicillin-resistant Staphylococcus aureus 33827 by 10% MH broth method; assay type: functional
Method in brief: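 Broth dilution MIC per CLSI, run in 10% Mueller-Hinton broth at nondoubling dilutions.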

Staphylococcus aureus [8] = experiment: T>MIC in methicillin-resistant Staphylococcus aureus 33815 infected in vitro pharmacokinetic model at 750 mg, iv every 8 hrs; assay type: functional
Staphylococcus aureus [9] = experiment: Antibacterial activity against methicillin-sensitive Staphylococcus aureus 5956 infected in in vitro pharmacokinetic model assessed as reduction in viable count at 750 mg, iv every 8 hrs measured after 12 hrs using 10^6 CFU/ml inoculum; assay type: functional
Staphylococcus aureus [10] = experiment: Antibacterial activity against methicillin-resistant Staphylococcus aureus 33921 infected in in vitro pharmacokinetic model assessed as reduction in viable count at 750 mg, iv every 8 hrs measured after 12 hrs using 10^6 CFU/ml inoculum; assay type: functional; method in brief: as §1
Staphylococcus aureus [11] = experiment: Antibacterial activity against methicillin-resistant Staphylococcus aureus 33921 infected in in vitro pharmacokinetic model assessed as reduction in viable count at 750 mg, iv every 8 hrs measured after 24 hrs using 10^6 CFU/ml inoculum; assay type: functional
Staphylococcus aureus [12] = experiment: Antibacterial activity against methicillin-resistant Staphylococcus aureus 33922 infected in in vitro pharmacokinetic model assessed as reduction in viable count at 750 mg, iv every 8 hrs measured after 48 hrs using 10^6 CFU/ml inoculum; assay type: functional
Staphylococcus aureus [13] = experiment: Antibacterial activity against methicillin-resistant Staphylococcus aureus 33827 infected in in vitro pharmacokinetic model assessed as reduction in viable count at 750 mg, iv every 8 hrs measured after 48 hrs using 10^6 CFU/ml inoculum; assay type: functional; method in brief: as §1
Staphylococcus aureus [14] = experiment: Antibacterial activity against methicillin-resistant Staphylococcus aureus 33815 assessed as viable count at 2 times of MIC after 24 hrs using 10^6 CFU/ml inoculum; assay type: functional, organism-based
Method in brief: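 Population analysis during tomopenem dose-ranging runs in the in vitro PK model (10^6 CFU/ml, T>MIC 0-100%). […] Growth counted as log CFU/ml, detection limit 2 log10.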

Staphylococcus aureus [15] = experiment: T>MIC for static effect in methicillin-resistant Staphylococcus aureus 33827 in in vitro pharmacokinetic model after 24 hrs using 10^6 CFU/ml inoculum; assay type: functional
Staphylococcus aureus [16] = experiment: T>MIC for 2-log drop in count in methicillin-resistant Staphylococcus aureus 33827 in in vitro pharmacokinetic model after 24 hrs using 10^6 CFU/ml inoculum; assay type: functional
Staphylococcus aureus [17] = experiment: T>MIC for 3-log drop in count in methicillin-resistant Staphylococcus aureus 33829 in in vitro pharmacokinetic model after 24 hrs using 10^6 CFU/ml inoculum; assay type: functional
Staphylococcus aureus [18] = experiment: T>MIC for 3-log drop in count in methicillin-resistant Staphylococcus aureus 33820 in in vitro pharmacokinetic model after 24 hrs using 10^6 CFU/ml inoculum; assay type: functional
Staphylococcus aureus [19] = experiment: T>MIC for 4-log drop in count in methicillin-resistant Staphylococcus aureus 33820 in in vitro pharmacokinetic model after 24 hrs using 10^6 CFU/ml inoculum; assay type: functional
Staphylococcus aureus [20] = experiment: T>MIC for 2-log drop in count in methicillin-sensitive Staphylococcus aureus 5956 in in vitro pharmacokinetic model after 24 hrs using 10^8 CFU/ml inoculum; assay type: functional
Method in brief: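 Dose-ranging: 7–13 simulated regimens per strain giving T>MIC of 0–100% (MIC from 10% MHB), at 106 or 10^8 CFU/ml as stated.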

Staphylococcus aureus [21] = experiment: T>MIC for 2-log drop in count in methicillin-resistant Staphylococcus aureus 33815 in in vitro pharmacokinetic model after 24 hrs using 10^8 CFU/ml inoculum; assay type: functional
Staphylococcus aureus [22] = experiment: Antibacterial activity against methicillin-resistant Staphylococcus aureus 33921 infected in in vitro pharmacokinetic model assessed as reduction in viable count at 1500 mg, iv every 8 hrs measured after 12 hrs using 10^6 CFU/ml inoculum; assay type: functional; method in brief: as §1
Staphylococcus aureus [23] = experiment: Antibacterial activity against methicillin-resistant Staphylococcus aureus 33827 infected in in vitro pharmacokinetic model assessed as reduction in viable count at 1500 mg, iv every 8 hrs measured after 24 hrs using 10^6 CFU/ml inoculum; assay type: functional; method in brief: as §1
Staphylococcus aureus [24] = experiment: Antibacterial activity against methicillin-resistant Staphylococcus aureus 33820 infected in in vitro pharmacokinetic model assessed as reduction in viable count at 1500 mg, iv every 8 hrs measured after 24 hrs using 10^6 CFU/ml inoculum; assay type: functional
Method in brief: (§3)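 Single-compartment dilutional in vitro PK model, 37°C, stirred, in 10% Mueller-Hinton broth. […] Inoculum 10^6 CFU/ml from a 24-h plate culture was added 45 min before dosing. Viable counts by spiral plating on nutrient agar with β-lactamase neutralization. Log change was taken from time 0; detection limit 10^2 CFU/ml; at least triplicate.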

Staphylococcus aureus [25] = experiment: Antibacterial activity against methicillin-resistant Staphylococcus aureus 33829 infected in in vitro pharmacokinetic model assessed as reduction in viable count at 1500 mg, iv every 8 hrs measured after 36 hrs using 10^6 CFU/ml inoculum; assay type: functional; method in brief: as §1
Staphylococcus aureus [26] = experiment: Antibacterial activity against methicillin-resistant Staphylococcus aureus 33921 infected in in vitro pharmacokinetic model assessed as reduction in viable count at 1500 mg, iv every 8 hrs measured after 48 hrs using 10^6 CFU/ml inoculum; assay type: functional; method in brief: as §1
Staphylococcus aureus [27] = experiment: Antibacterial activity against methicillin-resistant Staphylococcus aureus 33815 infected in in vitro pharmacokinetic model assessed as reduction in viable count at 1500 mg, iv every 8 hrs measured after 48 hrs using 10^6 CFU/ml inoculum; assay type: functional; method in brief: as §3

Work on `C[C@@H](O)[C@H]1C(=O)N2C(C(=O)O)=C(S[C@H]3C[C@@H](C(=O)N4CC[C@H](NC(=O)CNC(=N)N)C4)N(C)C3)[C@H](C)[C@H]12` [TOMOPENEM] yielded a Time (Staphylococcus aureus [1]) of 12 h, a Time (Staphylococcus aureus [2]) of 16 h and an AUBC (Staphylococcus aureus [3]) of 27.6 log10CFU/ml.hr. For the same compound, the log10CFU/ml (Staphylococcus aureus [4]) was 5.8, the MIC (Staphylococcus aureus [5]) was 2 µg/mL (≈ 3.72 µM) and the MIC (Staphylococcus aureus [6]) was 16 µg/mL (≈ 29.8 µM). For the same compound, the MIC (Staphylococcus aureus [7]) was 0.75 µg/mL (≈ 1.39 µM), the “fT>MIC” value (Staphylococcus aureus [8]) was 73% and the log10CFU/ml (Staphylococcus aureus [9]) was 4.1. It also gave a log10CFU/ml (Staphylococcus aureus [10]) of 3.6, a log10CFU/ml (Staphylococcus aureus [11]) of 4 and a log10CFU/ml (Staphylococcus aureus [12]) of 3.9. For the same compound, the log10CFU/ml (Staphylococcus aureus [13]) was 3.3, the Activity (Staphylococcus aureus [14]) was “Active” and the “fT>MIC” value (Staphylococcus aureus [15]) was 15.4%. The “fT>MIC” value (Staphylococcus aureus [16]) was 31.2%, the “fT>MIC” value (Staphylococcus aureus [17]) was 21.5% and the “fT>MIC” value (Staphylococcus aureus [18]) was 20.4%. For the same compound, the “fT>MIC” value (Staphylococcus aureus [19]) was 36.2%, the “fT>MIC” value (Staphylococcus aureus [20]) was 7.4% and the “fT>MIC” value (Staphylococcus aureus [21]) was 2%. The log10CFU/ml (Staphylococcus aureus [22]) was 3, the log10CFU/ml (Staphylococcus aureus [23]) was 4 and the log10CFU/ml (Staphylococcus aureus [24]) was 4.2. For the same compound, the log10CFU/ml (Staphylococcus aureus [25]) was 4, the log10CFU/ml (Staphylococcus aureus [26]) was 3.7 and the log10CFU/ml (Staphylococcus aureus [27]) was 4.2.

Reference: ChEMBL document CHEMBL1255300, “Pharmacodynamics of the antibacterial effect and emergence of resistance to tomopenem, formerly RO4908463/CS-023, in an in vitro pharmacokinetic model of Staphylococcus aureus infection” (Antimicrob Agents Chemother, 2008)
